According to ChEMBL document CHEMBL1125131, “Long-acting dihydropyridine calcium antagonists. 4. Synthesis and structure-activity relationships for a series of basic and nonbasic derivatives of 2-[(2-aminoethoxy)methyl]-1,4-dihydropyridine calcium antagonists” (J Med Chem, 1990):

How the values were obtained:
Cavia porcellus = species: Cavia porcellus; assay: Negative logarithm of the concentration required to depress contraction in the Langendorff perfused guinea pig heart by 25%; assay type: functional
[1] = Selectivity index, inhibition of [Ca2+] induced contraction of K+ depolarized rat aorta (IC50) to inhibition of contraction of guinea pig heart (IC25); assay type: functional, Cavia porcellus
Rattus norvegicus = species: Rattus norvegicus; assay: Concentration required to block [Ca2+] induced contraction of K+ depolarized rat aorta by 50%; assay type: functional
Canis familiaris [2] = assay: The compound was tested for % decrease in coronary vasodilator activity in anesthetized dogs following intravenous administration; assay type: functional, Canis lupus familiaris
How it was run: (§1)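 Anesthetized beagle dogs were catheterized to record blood pressure and left ventricular pressure and to give compound intravenously, as one single dose for duration of action. Coronary blood flow was measured by hydrogen clearance with platinum electrodes in the coronary sinus and femoral artery, and cardiac output by thermodilution. Coronary vascular resistance was derived from these measurements.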

Canis familiaris [3] = species: Canis familiaris; assay: Duration of time taken for the compound for % decrease in coronary vasodilator activity; assay type: functional, Canis lupus familiaris; how it was run: as §1
Canis familiaris [4] = species: Canis familiaris; assay: Duration of time taken for percent decrease in coronary vasodilator activity; assay type: functional, Canis lupus familiaris; how it was run: as §1
Canis familiaris [5] = assay: Percent decrease in coronary vasodilator activity in anesthetized dogs following intravenous administration was determined; assay type: functional, Canis lupus familiaris; how it was run: as §1
[6] = Volume of distribution in dog after intravenous administration; assay type: ADME, organism-based, Canis lupus familiaris; settings: in vivo, read-out: Volume of distribution
[7] = Plasma half-life in dog after intravenous administration; assay type: ADME, organism-based, Canis lupus familiaris
[8] = Plasma clearance in dogs after intravenous administration; assay type: ADME, organism-based, Canis lupus familiaris; settings: dog

Row | Compound | IC50 (Rattus norvegicus) [nM] | Vd [6] [L/kg] | half-life [7] [h] | clearance [8] [mL/min/kg] | pIC25 (Cavia porcellus) | Selectivity index [1] | Decrease (Canis familiaris [2]) [%] | Duration of action (Canis familiaris [3]) [min] | Duration of action (Canis familiaris [4]) [min] | Decrease (Canis familiaris [5]) [%]
1 | CCO/C(O)=C1\C(COCCN(C)/C(=N/C)NC#N)=NC(C)=C(C(=O)OC)C1c1ccccc1Cl (stereo not given) | 25.1 | – | – | – | 6.6 | 10 | – | – | – | –
2 | CCO/C(O)=C1\C(COCCNC(=O)c2cnccn2)=NC(C)=C(C(=O)OC)C1c1ccccc1Cl (stereo not given) | 39.8 | – | – | – | 7.5 | 0.8 | – | – | – | –
3 | CCO/C(O)=C1\C(COCCNC(=O)c2ccc(O)nc2)=NC(C)=C(C(=O)OC)C1c1ccccc1Cl (stereo not given) | 6.31 | – | – | – | 7 | 16 | – | – | – | –
4 | CCO/C(O)=C1\C(COCCNCC(=O)NCCOC)=NC(C)=C(C(=O)OC)C1c1ccccc1Cl (stereo not given) | 5.01 | – | – | – | 7.5 | 6 | – | – | – | –
5 | CCO/C(O)=C1\C(COCCNC(C)(C)C(N)=O)=NC(C)=C(C(=O)OC)C1c1ccccc1Cl (stereo not given) | 3.16 | – | – | – | 7.6 | 8 | 85 | 210 | – | –
6 | CCO/C(O)=C1\C(COCCNC(C)C(N)=O)=NC(C)=C(C(=O)OC)C1c1ccccc1Cl (stereo not given) | 10 | – | – | – | 7.2 | 6 | 73 | 150 | – | –
7 | CCO/C(O)=C1\C(COCCN(CC(N)=O)CC(N)=O)=NC(C)=C(C(=O)OC)C1c1ccccc1Cl (stereo not given) | 63.1 | – | – | – | 6 | 16 | – | – | – | –
8 | CCO/C(O)=C1\C(COCCNC(=O)NCCN2CCNC2=O)=NC(C)=C(C(=O)OC)C1c1ccccc1Cl (stereo not given) | 15.8 | – | – | – | 6.2 | 40 | – | – | – | –
9 | CCO/C(O)=C1\C(COCCNCC(N)=O)=NC(C)=C(C(=O)OC)C1c1ccccc1Cl (stereo not given) | 3.98 | 3 | 4.7 | 7 | 7.1 | 20 | 88 | >300 | – | –
10 | CCO/C(O)=C1\C(COCCNC(=O)NCC(N)=O)=NC(C)=C(C(=O)OC)C1c1ccccc1Cl (stereo not given) | 20 | – | – | – | 6.4 | 20 | – | – | – | –
11 | CCO/C(O)=C1\C(COCCN(C)S(N)(=O)=O)=NC(C)=C(C(=O)OC)C1c1ccccc1Cl (stereo not given) | 25.1 | – | – | – | 6.7 | 8 | – | – | – | –
12 | COC(=O)C1=C(C)NC(C)=C(C(=O)OC)C1c1ccccc1[N+](=O)[O-] [NIFEDIPINE] | – | – | – | – | 7.5 | – | 77 | 36 | – | –

More lines, main results first:

Row | IC50 (Rattus norvegicus) [nM] | Vd [6] [L/kg] | half-life [7] [h] | clearance [8] [mL/min/kg] | Compound | pIC25 (Cavia porcellus) | Selectivity index [1] | Decrease (Canis familiaris [2]) [%] | Duration of action (Canis familiaris [3]) [min] | Duration of action (Canis familiaris [4]) [min] | Decrease (Canis familiaris [5]) [%]
13 | 15.8 | – | – | – | CCO/C(O)=C1\C(COCCNC(=O)c2cccnc2)=NC(C)=C(C(=O)OC)C1c1ccccc1Cl (stereo not given) | 7.6 | 1.6 | – | – | – | –
14 | 100 | – | – | – | CCO/C(O)=C1\C(COCCNCC(=O)NCCN)=NC(C)=C(C(=O)OC)C1c1ccccc1Cl (stereo not given) | 7 | 1 | – | – | – | –
15 | 50.1 | – | – | – | CCO/C(O)=C1\C(COCC/N=C(\NC#N)NCCN(C)C)=NC(C)=C(C(=O)OC)C1c1ccccc1Cl (stereo not given) | 6.8 | 3 | – | – | – | –
16 | 7.94 | – | – | – | CCO/C(O)=C1\C(COCCNS(N)(=O)=O)=NC(C)=C(C(=O)OC)C1c1ccccc1Cl (stereo not given) | 7.1 | 10 | – | – | – | –
17 | 15.8 | – | – | – | CCO/C(O)=C1\C(COCCNC(C)=O)=NC(C)=C(C(=O)OC)C1c1ccccc1Cl (stereo not given) | 7.6 | 1.6 | – | – | – | –
18 | 25.1 | – | – | – | CCO/C(O)=C1\C(COCCNCC(=O)NC)=NC(C)=C(C(=O)OC)C1c1ccccc1Cl (stereo not given) | 6.9 | 5 | – | – | – | –
19 | 10 | – | – | – | CCOC(=O)CNC(=O)NCCOCC1=C(C(=O)OCC)C(c2ccccc2Cl)/C(=C(\O)OC)C(C)=N1 (stereo not given) | 7 | 10 | 61 | 15 | – | –
20 | 158 | – | – | – | CCO/C(O)=C1\C(COCCNC(=O)Nc2ccnc(O)n2)=NC(C)=C(C(=O)OC)C1c1ccccc1Cl (stereo not given) | 7.7 | 0.1 | – | – | – | –
21 | 50.1 | – | – | – | CCO/C(O)=C1\C(COCCNC(=O)NCCN)=NC(C)=C(C(=O)OC)C1c1ccccc1Cl.O=C(O)/C=C\C(=O)O (stereo not given) | 7.1 | 1.6 | – | – | – | –
22 | 20 | – | – | – | CCO/C(O)=C1\C(COCCN(C)C(=O)NC)=NC(C)=C(C(=O)OC)C1c1ccccc1Cl (stereo not given) | 7 | 5 | – | – | 15 | 68
23 | 3.16 | – | – | – | CCO/C(O)=C1\C(COCCNC(=O)NC)=NC(C)=C(C(=O)OC)C1c1ccccc1Cl (stereo not given) | 7.6 | 13 | – | – | – | –
24 | 6.31 | – | – | – | CCO/C(O)=C1\C(COCC/N=C(/NC)NC#N)=NC(C)=C(C(=O)OC)C1c1ccccc1Cl (stereo not given) | 7.5 | 5 | – | – | – | –
